Test results from ChEMBL document CHEMBL1155452, “Oncocin (VDKPPYLPRPRPPRRIYNR-NH2): a novel antibacterial peptide optimized against gram-negative human pathogens” (J Med Chem, 2010).

Legend:
[1] = tested on: Micrococcus luteus; test: Antibacterial activity against Micrococcus luteus ATCC 10240 after 20 hrs by broth microdilution assay; assay type: functional; settings: ATCC 10240, 20 h
Method in brief: (§1)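 Nutrient-broth overnight cultures diluted in 1% TSB; E. coli BL21AI 7.5 × 10^5 cells/well, M. luteus ATCC 10240 2 × 10^6 cells/well. Peptides serially 2-fold diluted in 1% TSB from 128 to typically 0.5 μg/mL. Incubation at 37 °C; A595 read after 20 ± 2 h. MIC is the lowest concentration with absorbance not above medium only. Triplicate.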

[2] = tested on: Escherichia coli; test: Antibacterial activity against Escherichia coli BL21 AI after 20 hrs by broth microdilution assay; assay type: functional; method in brief: as §1
[3] = tested on: HeLa; test: Cytotoxicity against human HeLa cells at 600 ug/ml after 24 hrs by MTT assay; assay type: cell-based
Method in brief: (§2)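 HeLa (1.5 × 10^4/well, seeded overnight) or SH-SY5Y (2 × 10^4/well, differentiated 5 days with 10 μM trans-retinoic acid) in DMEM/Ham's F-12 with 5% or 15% FBS. Peptide added at 600 μg/mL for 24 h at 37 °C, 5% CO2. MTT 0.5 mg/mL for 4 h, then SDS/HCl for 16 h; A590 read against 650 nm. Normalized to PBS (100%); DMSO 12% as positive control.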

[4] = tested on: SH-SY5Y; test: Cytotoxicity against human SH-SY5Y cells at 600 ug/ml after 24 hrs by MTT assay; assay type: cell-based; method in brief: as §2

MIC [1] [µg/mL] | MIC [2] [µg/mL] | Compound | Activity [3] | Activity [4]
16 | 8 | H-VDKPPYLPRPRPPRRIYNRN-OH |  | 
128 | 64 | H-VDKPPYLPRPRPPRRIYN-OH |  | 
32 | 64 | H-VDKPPYLPRPHPPRRIYNNR-OH |  | 
64 | 128 | H-VDKPPYLPRPPPPRRIYNNR-OH |  | 
 |  | CC[C@H](C)[C@H](NC(=O)[C@H](Cc1ccc(O)cc1)NC(=O)[C@@H](NC(=O)[C@@H]1CCCN1C(=O)[C@H](CCCNC(=N)N)NC(=O)[C@H](CC(N)=O)NC(=O)[C@H](CC(N)=O)NC(=O)CN)C(C)C)C(=O)N1CCC[C@H]1C(=O)N[C@@H](CCC(N)=O)C(=O)N1CCC[C@H]1C(=O)N[C@@H](CCCNC(=N)N)C(=O)N1CCC[C@H]1C(=O)N1CCC[C@H]1C(=O)N[C@@H](Cc1cnc[nH]1)C(=O)N1CCC[C@H]1C(=O)N[C@@H](CCCNC(=N)N)C(=O)N[C@@H](CC(C)C)C(=O)O [APIDAECIN] | Non-toxic | Non-toxic
 |  | H-GKPRPYSPRPTSHPRPIRV-OH [DROSOCIN] | Non-toxic | Non-toxic
16 | 8 | H-VDKPPYLPRPRPPRRIYNNR-OH |  | 
